Measurements gathered from unrelated publications.
Lines come from different studies, so protocols differ.
Cell line: A549
Read-out: cell growth or viability

SMILES | assay | setting | measurement | value
O=C(c1ccc(F)cc1)c1c[nH]c2ncc(-c3ccc(N4CCNCC4)nc3)cc12 | MTT | 10 µM, 48 h | viability | 94.7%
CC(=O)O[C@H]1C[C@H](O[C@H]2[C@@H](O)C[C@H](O[C@H]3[C@@H](O)C[C@H](O[C@H]4CC[C@@]5(C)[C@H](CC[C@@H]6[C@@H]5C[C@@H](O)[C@]5(C)[C@@H](C7=CC(=O)OC7)CC[C@]65O)C4)O[C@@H]3C)O[C@@H]2C)O[C@H](C)[C@H]1O | MTT | 5 µM, 24 h | inhibition | 73.9%
O=C(N/N=C1\C(=O)N(Cc2ccccc2)c2ccc(Cl)cc21)c1cc2ccccc2[nH]1 | – | 30 µM | inhibition | 99.7%
CCOC(=O)CCn1cc(C(=O)c2ccc(F)cc2)c2cc(-c3ccc(N4CCN(C(=O)OC(C)(C)C)CC4)nc3)cnc21 | MTT | 10 µM, 48 h | viability | 90.2%
N.N.[Cl][Pt][Cl] | SRB | 72 h | EC50 | 4.5 µM
COc1cc([C@@H]2c3cc4c(cc3[C@H](O)[C@H]3COC(=O)[C@H]23)OCO4)cc(OC)c1OC | MTT | 72 h | EC50 | 0.024 µM
O=C(N/N=C1\C(=O)N(Cc2ccccc2)c2ccccc21)c1cc2ccccc2[nH]1 | – | 30 µM | inhibition | 98.4%
C[C@]12CC[C@H](O)C[C@H]1CC[C@@H]1[C@@H]2C[C@@H](O)[C@]2(C)[C@@H](C3=CC(=O)OC3)CC[C@]12O | MTT | 5 µM, 24 h | inhibition | 72.3%
CS(=O)(=O)N1CCN(c2ccc(-c3cnc4[nH]cc(C(=O)c5ccc(F)cc5)c4c3)cn2)CC1 | MTT | 10 µM, 48 h | viability | 97.3%
O=C(N/N=C1\C(=O)N(Cc2ccccc2)c2ccc(Br)cc21)c1cc2ccccc2[nH]1 | – | 30 µM | inhibition | 96.1%
Cc1c(Cc2cccc(N(C)S(=O)(=O)CCCNCCCC(=O)N3CCN(c4ccc(Nc5c(C(N)=O)cnc6ccc(-c7cnc8ccccc8c7)cc56)cc4C(F)(F)F)CC3)c2)c(=O)oc2cc(OC(=O)N(C)C)ccc12 | CCK-8 | – | GI50 | 4.66 µM
